Measurements reported in ChEMBL document CHEMBL3603808, “Discovery and structure of a new inhibitor scaffold of the autophagy initiating kinase ULK1” (Bioorg Med Chem, 2015).

Key:
[1] = target: High affinity nerve growth factor receptor (Homo sapiens) (UniProt P04629); assay: Inhibition of TRKA (unknown origin) at 2 uM by radioactive filter-binding assay
In short: (§1)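 Panel profiling of one compound against 50 kinases, carried out in duplicate at the International Centre for Protein Kinase Profiling. Radioactive filter-binding format.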

[2] = target: Tyrosine-protein kinase JAK2 (Homo sapiens) (UniProt O60674); assay: Inhibition of JAK2 (unknown origin) at 2 uM by radioactive filter-binding assay; in short: as §1
[3] = target: Serine/threonine-protein kinase D1 (Homo sapiens) (UniProt Q15139); assay: Inhibition of PKD1 (unknown origin) at 2 uM by radioactive filter-binding assay; in short: as §1
[4] = target: Serine/threonine-protein kinase TBK1 (Homo sapiens) (UniProt Q9UHD2); assay: Inhibition of TBK1 (unknown origin) at 2 uM by radioactive filter-binding assay; in short: as §1
[5] = target: Mitogen-activated protein kinase kinase kinase 7 (Homo sapiens) (UniProt O43318); assay: Inhibition of TAK1 (unknown origin) at 2 uM by radioactive filter-binding assay; in short: as §1
[6] = target: Calcium/calmodulin-dependent protein kinase kinase 2 (Homo sapiens) (UniProt Q96RR4); assay: Inhibition of CAMKKB (unknown origin) at 2 uM by radioactive filter-binding assay; in short: as §1
[7] = target: Calcium/calmodulin-dependent protein kinase kinase 2 (Homo sapiens) (UniProt Q96RR4); assay: Inhibition of CAMKKB (unknown origin) at 250 nM by radioactive filter-binding assay; in short: as §1
[8] = target: Tyrosine-protein kinase SYK (Homo sapiens) (UniProt P43405); assay: Inhibition of SYK (unknown origin) at 250 nM by radioactive filter-binding assay; in short: as §1
[9] = target: High affinity nerve growth factor receptor (Homo sapiens) (UniProt P04629); assay: Inhibition of TRKA (unknown origin) at 250 nM by radioactive filter-binding assay; in short: as §1
[10] = target: Serine/threonine-protein kinase 3 (Homo sapiens) (UniProt Q13188); assay: Inhibition of MST2 (unknown origin) at 250 nM by radioactive filter-binding assay; in short: as §1
[11] = target: Vascular endothelial growth factor receptor (Homo sapiens) (UniProt P17948+P35916+P35968); assay: Inhibition of VEGFR (unknown origin) at 250 nM by radioactive filter-binding assay; format: protein assay; in short: as §1
[12] = target: Ribosomal protein S6 kinase alpha-1 (Homo sapiens) (UniProt Q15418); assay: Inhibition of RSK1 (unknown origin) at 250 nM by radioactive filter-binding assay; in short: as §1
[13] = target: Mitogen-activated protein kinase kinase kinase 11 (Homo sapiens) (UniProt Q16584); assay: Inhibition of MLK3 (unknown origin) at 250 nM by radioactive filter-binding assay; in short: as §1
[14] = target: Mitogen-activated protein kinase kinase kinase 7 (Homo sapiens) (UniProt O43318); assay: Inhibition of TAK1 (unknown origin) at 250 nM by radioactive filter-binding assay; in short: as §1
[15] = target: Serine/threonine-protein kinase Chk2 (Homo sapiens) (UniProt O96017); assay: Inhibition of CHK2 (unknown origin) at 250 nM by radioactive filter-binding assay; in short: as §1
[16] = target: Proto-oncogene tyrosine-protein kinase Src (Homo sapiens) (UniProt P12931); assay: Inhibition of SRC (unknown origin) at 250 nM by radioactive filter-binding assay; in short: as §1
[17] = target: Tyrosine-protein kinase Lck (Homo sapiens) (UniProt P06239); assay: Inhibition of LCK (unknown origin) at 250 nM by radioactive filter-binding assay; in short: as §1
[18] = target: Serine/threonine-protein kinase D1 (Homo sapiens) (UniProt Q15139); assay: Inhibition of PKD1 (unknown origin) at 250 nM by radioactive filter-binding assay; in short: as §1
[19] = target: Serine/threonine-protein kinase N2 (Homo sapiens) (UniProt Q16513); assay: Inhibition of PRK2 (unknown origin) at 250 nM by radioactive filter-binding assay; in short: as §1
[20] = target: Interleukin-1 receptor-associated kinase 4 (Homo sapiens) (UniProt Q9NWZ3); assay: Inhibition of IRAK4 (unknown origin) at 250 nM by radioactive filter-binding assay; in short: as §1

Measured: inhibition

Serine/threonine-protein kinase D1 (Homo sapiens), sequence (Q15139 whole entry): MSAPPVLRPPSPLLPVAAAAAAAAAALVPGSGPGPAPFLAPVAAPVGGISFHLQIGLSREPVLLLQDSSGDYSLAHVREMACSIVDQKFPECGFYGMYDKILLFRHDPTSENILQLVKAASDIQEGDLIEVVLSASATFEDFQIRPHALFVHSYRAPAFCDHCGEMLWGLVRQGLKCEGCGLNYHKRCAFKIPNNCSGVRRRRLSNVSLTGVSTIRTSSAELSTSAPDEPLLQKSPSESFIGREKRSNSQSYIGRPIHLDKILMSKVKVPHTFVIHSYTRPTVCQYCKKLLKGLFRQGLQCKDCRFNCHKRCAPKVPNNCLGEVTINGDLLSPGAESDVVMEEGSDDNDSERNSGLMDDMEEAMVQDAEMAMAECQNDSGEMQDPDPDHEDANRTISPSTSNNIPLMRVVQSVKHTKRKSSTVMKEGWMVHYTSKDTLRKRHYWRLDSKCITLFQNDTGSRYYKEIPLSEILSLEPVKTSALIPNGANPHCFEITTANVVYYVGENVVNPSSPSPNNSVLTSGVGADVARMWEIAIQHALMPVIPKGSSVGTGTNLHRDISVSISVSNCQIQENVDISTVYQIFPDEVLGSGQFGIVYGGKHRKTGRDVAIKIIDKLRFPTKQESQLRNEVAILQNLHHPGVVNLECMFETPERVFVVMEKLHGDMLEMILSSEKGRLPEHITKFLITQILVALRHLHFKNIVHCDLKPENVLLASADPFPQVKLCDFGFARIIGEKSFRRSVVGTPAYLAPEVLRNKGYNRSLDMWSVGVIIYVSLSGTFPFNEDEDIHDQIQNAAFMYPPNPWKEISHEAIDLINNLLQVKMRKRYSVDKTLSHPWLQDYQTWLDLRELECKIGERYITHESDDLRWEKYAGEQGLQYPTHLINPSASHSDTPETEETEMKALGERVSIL
Calcium/calmodulin-dependent protein kinase kinase 2 (Homo sapiens), sequence (Q96RR4 2-588 limits assumed): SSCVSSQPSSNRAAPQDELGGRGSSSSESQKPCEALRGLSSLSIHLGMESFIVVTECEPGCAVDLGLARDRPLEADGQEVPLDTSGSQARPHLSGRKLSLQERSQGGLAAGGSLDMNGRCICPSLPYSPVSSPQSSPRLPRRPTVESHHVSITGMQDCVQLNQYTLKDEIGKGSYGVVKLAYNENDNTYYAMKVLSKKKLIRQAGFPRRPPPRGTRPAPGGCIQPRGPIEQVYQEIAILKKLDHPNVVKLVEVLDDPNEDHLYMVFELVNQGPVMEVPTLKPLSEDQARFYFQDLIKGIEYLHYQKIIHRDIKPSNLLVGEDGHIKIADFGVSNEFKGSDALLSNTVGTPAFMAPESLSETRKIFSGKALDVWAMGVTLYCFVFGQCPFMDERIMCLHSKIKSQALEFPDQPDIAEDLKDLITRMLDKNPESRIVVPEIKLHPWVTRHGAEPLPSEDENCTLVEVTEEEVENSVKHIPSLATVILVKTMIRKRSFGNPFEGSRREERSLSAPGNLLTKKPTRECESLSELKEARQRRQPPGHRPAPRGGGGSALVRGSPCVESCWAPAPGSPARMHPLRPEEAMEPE
Mitogen-activated protein kinase kinase kinase 7 (Homo sapiens), sequence (O43318 whole entry): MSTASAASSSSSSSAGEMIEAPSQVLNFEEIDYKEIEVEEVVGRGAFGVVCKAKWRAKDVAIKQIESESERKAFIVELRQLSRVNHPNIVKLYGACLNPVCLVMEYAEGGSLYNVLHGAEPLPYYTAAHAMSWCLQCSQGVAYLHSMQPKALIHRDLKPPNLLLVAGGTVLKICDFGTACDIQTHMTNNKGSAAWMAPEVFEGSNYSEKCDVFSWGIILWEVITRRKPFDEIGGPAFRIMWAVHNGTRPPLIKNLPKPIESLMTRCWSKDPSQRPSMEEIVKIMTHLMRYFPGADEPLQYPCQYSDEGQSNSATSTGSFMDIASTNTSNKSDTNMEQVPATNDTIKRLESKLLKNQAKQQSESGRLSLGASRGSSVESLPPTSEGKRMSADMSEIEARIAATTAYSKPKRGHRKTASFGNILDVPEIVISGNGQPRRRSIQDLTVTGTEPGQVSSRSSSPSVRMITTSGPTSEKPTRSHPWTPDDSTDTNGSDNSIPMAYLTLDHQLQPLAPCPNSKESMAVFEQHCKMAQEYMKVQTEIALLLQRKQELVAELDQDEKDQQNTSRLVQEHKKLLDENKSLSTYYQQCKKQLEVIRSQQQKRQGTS
High affinity nerve growth factor receptor (Homo sapiens), sequence (P04629 33-796 limits assumed): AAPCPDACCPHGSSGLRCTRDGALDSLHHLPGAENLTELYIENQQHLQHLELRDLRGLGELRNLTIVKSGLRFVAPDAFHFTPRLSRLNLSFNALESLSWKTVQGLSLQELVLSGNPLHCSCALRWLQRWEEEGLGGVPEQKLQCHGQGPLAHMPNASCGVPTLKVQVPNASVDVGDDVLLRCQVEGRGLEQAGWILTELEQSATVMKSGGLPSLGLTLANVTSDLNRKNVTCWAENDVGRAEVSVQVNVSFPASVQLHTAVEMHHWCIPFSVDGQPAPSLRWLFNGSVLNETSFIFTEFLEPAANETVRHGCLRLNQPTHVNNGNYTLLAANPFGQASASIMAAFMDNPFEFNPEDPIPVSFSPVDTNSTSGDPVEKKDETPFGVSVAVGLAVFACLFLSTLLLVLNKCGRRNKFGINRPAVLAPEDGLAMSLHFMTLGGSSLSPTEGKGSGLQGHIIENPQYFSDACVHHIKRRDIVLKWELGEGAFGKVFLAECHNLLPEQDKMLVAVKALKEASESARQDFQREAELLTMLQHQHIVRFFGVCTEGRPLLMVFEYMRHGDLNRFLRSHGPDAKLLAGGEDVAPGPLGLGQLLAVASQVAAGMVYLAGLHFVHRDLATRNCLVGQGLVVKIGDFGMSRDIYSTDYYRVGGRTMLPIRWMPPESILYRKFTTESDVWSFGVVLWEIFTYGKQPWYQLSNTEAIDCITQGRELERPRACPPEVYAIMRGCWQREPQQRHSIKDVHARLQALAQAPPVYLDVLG
Interleukin-1 receptor-associated kinase 4 (Homo sapiens), sequence (Q9NWZ3 whole entry): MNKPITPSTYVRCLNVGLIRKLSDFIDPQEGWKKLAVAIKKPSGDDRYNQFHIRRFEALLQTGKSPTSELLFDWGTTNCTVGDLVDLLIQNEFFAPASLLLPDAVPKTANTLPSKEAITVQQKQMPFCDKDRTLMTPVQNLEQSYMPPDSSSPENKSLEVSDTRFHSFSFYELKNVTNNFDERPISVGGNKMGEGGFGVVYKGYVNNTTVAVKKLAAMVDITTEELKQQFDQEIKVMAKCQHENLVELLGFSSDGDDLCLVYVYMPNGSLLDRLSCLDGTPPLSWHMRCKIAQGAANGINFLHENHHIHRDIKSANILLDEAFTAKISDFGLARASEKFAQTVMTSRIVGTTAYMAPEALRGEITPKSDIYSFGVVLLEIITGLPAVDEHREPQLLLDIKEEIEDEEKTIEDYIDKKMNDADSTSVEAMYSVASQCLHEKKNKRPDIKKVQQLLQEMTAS
Serine/threonine-protein kinase 3 (Homo sapiens), sequence (Q13188 whole entry): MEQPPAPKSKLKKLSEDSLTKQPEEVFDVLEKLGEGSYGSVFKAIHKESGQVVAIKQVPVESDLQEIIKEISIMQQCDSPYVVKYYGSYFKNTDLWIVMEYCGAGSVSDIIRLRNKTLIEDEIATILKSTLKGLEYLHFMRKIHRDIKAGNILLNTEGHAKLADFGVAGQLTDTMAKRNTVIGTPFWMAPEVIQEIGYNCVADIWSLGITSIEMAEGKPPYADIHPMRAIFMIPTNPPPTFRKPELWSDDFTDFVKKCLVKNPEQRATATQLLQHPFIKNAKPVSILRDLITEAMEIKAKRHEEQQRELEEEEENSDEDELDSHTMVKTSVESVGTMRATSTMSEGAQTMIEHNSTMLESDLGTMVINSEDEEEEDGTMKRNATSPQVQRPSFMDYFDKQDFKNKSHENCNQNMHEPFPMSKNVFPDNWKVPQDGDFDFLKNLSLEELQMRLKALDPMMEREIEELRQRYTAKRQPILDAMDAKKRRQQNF
Tyrosine-protein kinase Lck (Homo sapiens), sequence (P06239 2-509 limits assumed): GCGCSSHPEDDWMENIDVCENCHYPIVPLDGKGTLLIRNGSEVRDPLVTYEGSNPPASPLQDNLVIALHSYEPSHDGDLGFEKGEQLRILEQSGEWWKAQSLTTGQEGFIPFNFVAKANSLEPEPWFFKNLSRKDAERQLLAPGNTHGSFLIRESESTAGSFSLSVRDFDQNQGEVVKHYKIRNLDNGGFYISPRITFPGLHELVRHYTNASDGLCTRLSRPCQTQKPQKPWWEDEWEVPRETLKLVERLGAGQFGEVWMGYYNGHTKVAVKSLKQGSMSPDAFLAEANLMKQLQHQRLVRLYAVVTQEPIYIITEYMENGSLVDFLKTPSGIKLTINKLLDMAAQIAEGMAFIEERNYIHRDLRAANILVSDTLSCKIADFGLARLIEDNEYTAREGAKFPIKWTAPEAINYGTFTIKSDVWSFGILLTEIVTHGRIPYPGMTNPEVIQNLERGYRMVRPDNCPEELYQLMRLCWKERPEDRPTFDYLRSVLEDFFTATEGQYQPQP
Proto-oncogene tyrosine-protein kinase Src (Homo sapiens), sequence (P12931 2-536 limits assumed): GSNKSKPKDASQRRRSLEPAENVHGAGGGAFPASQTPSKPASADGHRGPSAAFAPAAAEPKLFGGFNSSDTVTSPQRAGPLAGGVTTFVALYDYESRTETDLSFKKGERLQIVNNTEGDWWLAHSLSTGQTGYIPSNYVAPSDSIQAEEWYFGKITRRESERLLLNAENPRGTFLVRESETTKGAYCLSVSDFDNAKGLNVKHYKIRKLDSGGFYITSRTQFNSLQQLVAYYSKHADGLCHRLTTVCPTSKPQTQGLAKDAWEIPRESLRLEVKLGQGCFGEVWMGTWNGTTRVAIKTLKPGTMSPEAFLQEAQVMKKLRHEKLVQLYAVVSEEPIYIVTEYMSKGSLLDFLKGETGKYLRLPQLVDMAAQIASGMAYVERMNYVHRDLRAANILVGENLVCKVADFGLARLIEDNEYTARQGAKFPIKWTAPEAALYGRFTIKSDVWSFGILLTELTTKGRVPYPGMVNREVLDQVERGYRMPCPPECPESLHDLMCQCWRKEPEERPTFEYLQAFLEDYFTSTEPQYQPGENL

NCCCNc1nc(Nc2cccc(NC(=O)N3CCCC3)c2)ncc1I
> 80%: [1] | [2] | [3] | [4] | [5] | [6]

c1ccc2c(Nc3cc(C4CCC4)[nH]n3)nc(Nc3ccc4[nH]cnc4c3)nc2c1
not listed: [1] | [2] | [3] | [4] | [5] | [6]
> 80%: all other assays above
